Values after ≈ are worked out from the molar mass of the structure shown. Active and inactive are the calls of the source. The calls are words filed in the database; no cut-off is given here.
Columns and labels:
[1] = tested on: Mycobacterium tuberculosis; experiment: Antimycobacterial activity against Mycobacterium tuberculosis H37Rv 331/88 measured after 14 days by micromethod; assay type: functional; details: H37Rv 331/88, 336 h
[2] = tested on: Mycobacterium tuberculosis; experiment: Antimycobacterial activity against Mycobacterium tuberculosis H37Rv 331/88 measured after 21 days by micromethod; assay type: functional; details: H37Rv 331/88, 504 h
[3] = tested on: Mycobacterium avium; experiment: Antimycobacterial activity against Mycobacterium avium 330/88 measured after 14 days by micromethod; assay type: functional; details: 330/88, 336 h
[4] = tested on: Mycobacterium avium; experiment: Antimycobacterial activity against Mycobacterium avium 330/88 measured after 21 days by micromethod; assay type: functional; details: 330/88, 504 h
[5] = tested on: Mycobacterium kansasii; experiment: Antimycobacterial activity against Mycobacterium kansasii isolate 235/80 after 7 days by micromethod; assay type: functional; details: isolate 235/80, 168 h
[6] = tested on: Mycobacterium kansasii; experiment: Antimycobacterial activity against Mycobacterium kansasii isolate 235/80 after 14 days by micromethod; assay type: functional; details: isolate 235/80, 336 h
[7] = tested on: Mycobacterium kansasii; experiment: Antimycobacterial activity against Mycobacterium kansasii isolate 235/80 after 21 days by micromethod; assay type: functional; details: isolate 235/80, 504 h
[8] = tested on: Mycobacterium kansasii; experiment: Antimycobacterial activity against Mycobacterium kansasii isolate 6509/96 after 7 days by micromethod; assay type: functional; details: isolate 6509/96, 168 h
[9] = tested on: Mycobacterium kansasii; experiment: Antimycobacterial activity against Mycobacterium kansasii isolate 6509/96 after 14 days by micromethod; assay type: functional; details: isolate 6509/96, 336 h
[10] = tested on: Mycobacterium kansasii; experiment: Antimycobacterial activity against Mycobacterium kansasii isolate 6509/96 after 21 days by micromethod; assay type: functional; details: isolate 6509/96, 504 h
[11] = Solubility of the compound in Sula's semisynthetic medium up to 1 mM; assay type: physicochemical
[12] = tested on: Staphylococcus aureus; experiment: Antibacterial activity against Staphylococcus aureus CCM 4516/08 incubated for 24 hrs under dark condition by microdilution broth assay; assay type: functional; details: CCM 4516/08, 24 h
Summary of the method: (§1)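 Broth microdilution per M07-A07, modified, in Mueller-Hinton broth adjusted to pH 7.4 (±0.2). Inoculum is prepared in sterile water to McFarland 0.5 (1.5 × 10⁸ CFU/mL). Plates are incubated in the dark at 35 °C in humid air. MIC is read after 24 and 48 h as at least 95% growth reduction versus control (IC₉₅).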

[13] = tested on: Staphylococcus aureus; experiment: Antibacterial activity against Staphylococcus aureus CCM 4516/08 incubated for 48 hrs under dark condition by microdilution broth assay; assay type: functional; details: CCM 4516/08, 48 h; summary of the method: as §1
[14] = tested on: Staphylococcus aureus; experiment: Antibacterial activity against methicillin-resistant Staphylococcus aureus H 5996/08 incubated for 24 hrs under dark condition by microdilution broth assay; assay type: functional; details: H 5996/08, 24 h
Summary of the method: (§2)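 Microdilution broth method modified per M07-A07, in Mueller-Hinton broth adjusted to pH 7.4 (±0.2). Inoculum made in sterile water to 0.5 McFarland (1.5 × 10⁸ CFU/mL). Plates incubated in the dark at 35 °C in a humid atmosphere, with reads at 24 and 48 h. MIC taken as at least 95% growth reduction (IC₉₅) versus control.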

[15] = tested on: Staphylococcus aureus; experiment: Antibacterial activity against methicillin-resistant Staphylococcus aureus H 5996/08 incubated for 48 hrs under dark condition by microdilution broth assay; assay type: functional; details: H 5996/08, 48 h; summary of the method: as §2
[16] = tested on: Staphylococcus epidermidis; experiment: Antibacterial activity against Staphylococcus epidermidis H 6966/08 incubated for 24 hrs under dark condition by microdilution broth assay; assay type: functional; details: H 6966/08, 24 h; summary of the method: as §1
[17] = tested on: Staphylococcus epidermidis; experiment: Antibacterial activity against Staphylococcus epidermidis H 6966/08 incubated for 48 hrs under dark condition by microdilution broth assay; assay type: functional; details: H 6966/08, 48 h; summary of the method: as §1
[18] = tested on: Escherichia coli; experiment: Antibacterial activity against Escherichia coli CCM 4517 incubated for 24 hrs under dark condition by microdilution broth assay; assay type: functional; details: CCM 4517, 24 h; summary of the method: as §1
[19] = tested on: Escherichia coli; experiment: Antibacterial activity against Escherichia coli CCM 4517 incubated for 48 hrs under dark condition by microdilution broth assay; assay type: functional; details: CCM 4517, 48 h; summary of the method: as §1
[20] = tested on: Klebsiella pneumoniae; experiment: Antibacterial activity against Klebsiella pneumoniae D 11750/08 up to 500 uM incubated for 24 to 48 hrs under dark condition by microdilution broth assay; assay type: functional; summary of the method: as §1
[21] = tested on: Klebsiella pneumoniae; experiment: Antibacterial activity against ESBL positive Klebsiella pneumoniae J 14368/08 up to 500 uM incubated for 24 to 48 hrs under dark condition by microdilution broth assay; assay type: functional; summary of the method: as §1
[22] = tested on: Pseudomonas aeruginosa; experiment: Antibacterial activity against Pseudomonas aeruginosa CCM 1961 up to 500 uM incubated for 24 to 48 hrs under dark condition by microdilution broth assay; assay type: functional; summary of the method: as §1
[23] = tested on: Candida albicans; experiment: Antifungal activity against Candida albicans ATCC 44859 after 24 hrs by microdilution broth assay; assay type: functional; details: ATCC 44859, 24 h
Summary of the method: (§3)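 Broth microdilution per CLSI M27-A3 and M38-A2 in RPMI 1640 with glutamine, buffered to pH 7.0 with MOPS. Compounds are diluted in DMSO. Final inoculum is 5 × 10³ CFU/mL for yeasts and 0.5–5 × 10⁴ CFU/mL for moulds. Plates are incubated in the dark at 35 °C in humid air and read visually and/or at 540 nm after 24 and 48 h. MIC is ≥80% growth reduction (IC₈₀) for yeasts and ≥50% (IC₅₀) for filamentous fungi.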

[24] = tested on: Candida albicans; experiment: Antifungal activity against Candida albicans ATCC 44859 after 48 hrs by microdilution broth assay; assay type: functional; details: ATCC 44859, 48 h; summary of the method: as §3
[25] = tested on: Candida tropicalis; experiment: Antifungal activity against Candida tropicalis 156 after 24 hrs by microdilution broth assay; assay type: functional; details: Candida tropicalis, 156, 24 h; summary of the method: as §3
[26] = tested on: Candida tropicalis; experiment: Antifungal activity against Candida tropicalis 156 after 48 hrs by microdilution broth assay; assay type: functional; details: Candida tropicalis, 156, 48 h; summary of the method: as §3
[27] = tested on: Nakaseomyces glabratus; experiment: Antifungal activity against Candida glabrata 20/I after 24 hrs by microdilution broth assay; assay type: functional; summary of the method: as §3
[28] = tested on: Nakaseomyces glabratus; experiment: Antifungal activity against Candida glabrata 20/I after 48 hrs by microdilution broth assay; assay type: functional; summary of the method: as §3
[29] = tested on: Trichosporon asahii; experiment: Antifungal activity against Trichosporon asahii 1188 after 24 hrs by microdilution broth assay; assay type: functional; details: Trichosporon asahii, 1188, 24 h; summary of the method: as §3
[30] = tested on: Trichosporon asahii; experiment: Antifungal activity against Trichosporon asahii 1188 after 48 hrs by microdilution broth assay; assay type: functional; details: Trichosporon asahii, 1188, 48 h; summary of the method: as §3
[31] = tested on: Aspergillus fumigatus; experiment: Antifungal activity against Aspergillus fumigatus 231 after 24 hrs by microdilution broth assay; assay type: functional; details: Aspergillus fumigatus, 231, 24 h; summary of the method: as §3
[32] = tested on: Aspergillus fumigatus; experiment: Antifungal activity against Aspergillus fumigatus 231 after 48 hrs by microdilution broth assay; assay type: functional; details: Aspergillus fumigatus, 231, 48 h; summary of the method: as §3
[33] = tested on: Trichophyton mentagrophytes; experiment: Antifungal activity against Trichophyton mentagrophytes 445 after 72 hrs by microdilution broth assay; assay type: functional; details: Trichophyton mentagrophytes, 445, 72 h
Summary of the method: (§4)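 Broth microdilution per CLSI M38-A2 in RPMI 1640 with glutamine, buffered to pH 7.0 with MOPS, with DMSO as diluent. Final inoculum is 0.5–5 × 10⁴ CFU/mL. Plates are incubated in the dark at 35 °C in humid air and read visually and/or at 540 nm after 72 and 120 h. MIC is at least 50% growth reduction versus control.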

[34] = tested on: Trichophyton mentagrophytes; experiment: Antifungal activity against Trichophyton mentagrophytes 445 after 120 hrs by microdilution broth assay; assay type: functional; details: Trichophyton mentagrophytes, 445, 120 h; summary of the method: as §4
[35] = tested on: Pichia kudriavzevii; experiment: Antifungal activity against Candida krusei E28 after 24 to 48 hrs hrs by microdilution broth assay; assay type: functional; summary of the method: as §3
[36] = tested on: Lichtheimia corymbifera; experiment: Antifungal activity against Absidia corymbifera 272 after 24 to 48 hrs hrs by microdilution broth assay; assay type: functional; summary of the method: as §3
[37] = tested on: Enterococcus; experiment: Antibacterial activity against Enterococcus sp. J 14365/08 incubated for 24 hrs under dark condition by microdilution broth assay; details: J 14365/08, 24 h
[38] = tested on: Enterococcus; experiment: Antibacterial activity against Enterococcus sp. J 14365/08 incubated for 48 hrs under dark condition by microdilution broth assay; details: J 14365/08, 48 h

Row | Compound | MIC [1] [µM] | MIC [2] [µM] | MIC [3] [µM] | MIC [4] [µM] | MIC [5] [µM] | MIC [6] [µM] | MIC [7] [µM] | MIC [8] [µM] | MIC [9] [µM] | MIC [10] [µM] | solubility [11] | MIC95 [12] [µM] | MIC95 [13] [µM] | MIC95 [14] [µM] | MIC95 [15] [µM] | MIC95 [16] [µM] | MIC95 [17] [µM] | MIC95 [18] [µM] | MIC95 [19] [µM] | Activity [20] | also measured
1 | O=C(CN1C(=O)CSC1=S)Oc1ccc(C(F)(F)F)cc1 | 500 (≈ 168 µg/mL) | 1000 (≈ 335 µg/mL) | 1000 (≈ 335 µg/mL) | 1000 (≈ 335 µg/mL) | 1000 (≈ 335 µg/mL) | 1000 (≈ 335 µg/mL) | 1000 (≈ 335 µg/mL) | 1000 (≈ 335 µg/mL) | 1000 (≈ 335 µg/mL) | 1000 (≈ 335 µg/mL) | Soluble | 15.6 (≈ 5.24 µg/mL) | 62.5 (≈ 21 µg/mL) | 15.6 (≈ 5.24 µg/mL) | 62.5 (≈ 21 µg/mL) | 15.6 (≈ 5.24 µg/mL) | 62.5 (≈ 21 µg/mL) | > 500 | > 500 | inactive | Activity [21]: inactive; Activity [22]: inactive; MIC80 [23]: > 500 µM; MIC80 [24]: > 500 µM; MIC80 [25]: > 500 µM; MIC80 [26]: > 500 µM; MIC80 [27]: 500 µM (≈ 168 µg/mL); MIC80 [28]: > 500 µM; MIC80 [29]: 500 µM (≈ 168 µg/mL); MIC80 [30]: > 500 µM; MIC50 [31]: > 500 µM; MIC50 [32]: > 500 µM; MIC50 [33]: 125 µM (≈ 41.9 µg/mL); MIC50 [34]: 250 µM (≈ 83.8 µg/mL); Activity [35]: inactive; Activity [36]: inactive; MIC95 [37]: 15.6 µM (≈ 5.24 µg/mL); MIC95 [38]: 62.5 µM (≈ 21 µg/mL)
2 | O=C(O)CN1C(=O)/C(=C/c2ccccc2O)SC1=S | 32 (≈ 9.45 µg/mL) | 32 (≈ 9.45 µg/mL) | 125 (≈ 36.9 µg/mL) | 125 (≈ 36.9 µg/mL) | 32 (≈ 9.45 µg/mL) | 62.5 (≈ 18.5 µg/mL) | 62.5 (≈ 18.5 µg/mL) | 32 (≈ 9.45 µg/mL) | 62.5 (≈ 18.5 µg/mL) | 62.5 (≈ 18.5 µg/mL) | Soluble | 62.5 (≈ 18.5 µg/mL) | 62.5 (≈ 18.5 µg/mL) | 62.5 (≈ 18.5 µg/mL) | 62.5 (≈ 18.5 µg/mL) | 125 (≈ 36.9 µg/mL) | 125 (≈ 36.9 µg/mL) | 500 (≈ 148 µg/mL) | > 500 | inactive | Activity [21]: inactive; Activity [22]: inactive; MIC80 [23]: 500 µM (≈ 148 µg/mL); MIC80 [24]: 500 µM (≈ 148 µg/mL); MIC80 [25]: > 500 µM; MIC80 [26]: > 500 µM; MIC80 [27]: > 500 µM; MIC80 [28]: > 500 µM; MIC80 [29]: > 500 µM; MIC80 [30]: > 500 µM; MIC50 [31]: > 500 µM; MIC50 [32]: > 500 µM; MIC50 [33]: 250 µM (≈ 73.8 µg/mL); MIC50 [34]: 250 µM (≈ 73.8 µg/mL); Activity [35]: inactive; Activity [36]: inactive; MIC95 [37]: 125 µM (≈ 36.9 µg/mL); MIC95 [38]: 125 µM (≈ 36.9 µg/mL)

— ChEMBL document CHEMBL3992547, “Antimicrobial activity of rhodanine-3-acetic acid derivatives” (Bioorg Med Chem, 2017)
